Assay results gathered from unrelated publications.
Lines come from different studies, so protocols differ. Converted amounts (≈) assume the structure as drawn.
Organism: Pichia kudriavzevii

SMILES	test	system	conditions	endpoint	result
C[C@@H]1[C@H](O)[C@@H](C)/C=C/C=C/C=C/C=C/C=C/C=C/C=C/[C@H](O[C@@H]2O[C@H](C)[C@@H](O)[C@H](N)[C@@H]2O)C[C@@H]2O[C@](O)(C[C@@H](O)C[C@@H](O)[C@H](O)CC[C@@H](O)C[C@@H](O)CC(=O)O[C@H]1C)C[C@H](O)[C@H]2C(=O)O	microbial growth	ATCC6258		IC50	0.95 µg/mL (≈ 1.03 µM)
CCCCCCCCCN1CCN(CC(O)(Cn2cncn2)c2ccc(F)cc2F)CC1 (stereo not shown)	microbial growth, broth dilution	ATCC6258	48 h	MIC	0.975 µg/mL (≈ 2.17 µM)
CCCCCCOc1c(OC)cc(NC(C)CCCN)c2nc(C(C)(C)C)ccc12 (stereo not shown)	microbial growth	ATCC6258		IC50	7.16 µg/mL (≈ 17.2 µM)
CCCCCCCCCCCCCN1CCN(CC(O)(Cn2cncn2)c2ccc(F)cc2F)CC1 (stereo not shown)	microbial growth, broth dilution	ATCC6258	48 h	MIC	0.975 µg/mL (≈ 1.93 µM)
CCCCCCCOc1c(OC)cc(NC(C)CCCN)c2nc(C(C)(C)C)ccc12 (stereo not shown)	microbial killing	ATCC6258		MFC	5 µg/mL (≈ 11.6 µM)
CCCCCCCCCCCCCN1CCNCC1	microbial growth, broth dilution	ATCC6258	48 h	MIC	0.975 µg/mL (≈ 3.63 µM)
C[C@@H]1[C@H](O)[C@@H](C)/C=C/C=C/C=C/C=C/C=C/C=C/C=C/[C@H](O[C@@H]2O[C@H](C)[C@@H](O)[C@H](N)[C@@H]2O)C[C@@H]2O[C@](O)(C[C@@H](O)C[C@@H](O)[C@H](O)CC[C@@H](O)C[C@@H](O)CC(=O)O[C@H]1C)C[C@H](O)[C@H]2C(=O)O	microbial killing	ATCC6258		MFC	1.25 µg/mL (≈ 1.35 µM)
CCCCCCCCCCCCCCN1CCOCC1	microbial growth, broth dilution	ATCC6258	48 h	MIC	> 31.3 µg/mL
CCCCCOc1c(OC)cc(NC(C)CCCNC(=O)C(N)CC(C)C)c2nc(C(C)(C)C)ccc12 (stereo not shown)	microbial growth	ATCC6258		IC50	8.73 µg/mL (≈ 17 µM)
C[C@@H]1[C@H](O)[C@@H](C)/C=C/C=C/C=C/C=C/C=C/C=C/C=C/[C@H](O[C@@H]2O[C@H](C)[C@@H](O)[C@H](N)[C@@H]2O)C[C@@H]2O[C@](O)(C[C@@H](O)C[C@@H](O)[C@H](O)CC[C@@H](O)C[C@@H](O)CC(=O)O[C@H]1C)C[C@H](O)[C@H]2C(=O)O	microbial growth, broth dilution	ATCC6258		IC50	0.6 µg/mL (≈ 0.649 µM)
CN1CCN(CC(O)(Cn2cncn2)c2ccc(F)cc2F)CC1 (stereo not shown)	microbial growth, broth dilution	ATCC6258	48 h	MIC	15.6 µg/mL (≈ 46.2 µM)
Nc1[nH]c(=O)ncc1F	microbial growth			MIC90	8 µg/mL (≈ 62 µM)
C[C@@H]1[C@H](O)[C@@H](C)/C=C/C=C/C=C/C=C/C=C/C=C/C=C/[C@H](O[C@@H]2O[C@H](C)[C@@H](O)[C@H](N)[C@@H]2O)C[C@@H]2O[C@](O)(C[C@@H](O)C[C@@H](O)[C@H](O)CC[C@@H](O)C[C@@H](O)CC(=O)O[C@H]1C)C[C@H](O)[C@H]2C(=O)O	microbial growth	ATCC6258		MIC	1.25 µg/mL (≈ 1.35 µM)
C[C@@H]1[C@H](O)[C@@H](C)/C=C/C=C/C=C/C=C/C=C/C=C/C=C/[C@H](O[C@@H]2O[C@H](C)[C@@H](O)[C@H](N)[C@@H]2O)C[C@@H]2O[C@](O)(C[C@@H](O)C[C@@H](O)[C@H](O)CC[C@@H](O)C[C@@H](O)CC(=O)O[C@H]1C)C[C@H](O)[C@H]2C(=O)O	microbial growth			MIC90	0.125 µg/mL (≈ 0.135 µM)
CCCCCCCCCCCCCC(O)CC(O)CO (stereo not shown)	microbial growth, broth dilution	ATCC6258		IC50	196 µg/mL (≈ 681 µM)
CCCCOc1c(OC)cc(NC(C)CCCN)c2nc(C(C)(C)C)cc(C)c12 (stereo not shown)	microbial killing	ATCC6258		MFC	10 µg/mL (≈ 24.9 µM)
CCCCCCCCCCCCN1CCNCC1	microbial growth, broth dilution	ATCC6258	48 h	MIC	1.95 µg/mL (≈ 7.66 µM)
CCC(C)n1ncn(-c2ccc(N3CCN(c4ccc(OCC5COC(Cn6cncn6)(c6ccc(Cl)cc6Cl)O5)cc4)CC3)cc2)c1=O (stereo not shown)	microbial growth			MIC90	0.5 µg/mL (≈ 0.709 µM)
CCCCCCOc1c(OC)cc(NC(C)CCCN)c2nc(C(C)(C)C)cc(C)c12 (stereo not shown)	microbial growth	ATCC6258		IC50	3.73 µg/mL (≈ 8.68 µM)
OC(CN1CCOCC1)(Cn1cncn1)c1ccc(F)cc1F (stereo not shown)	microbial growth, broth dilution	ATCC6258	48 h	MIC	> 31.3 µg/mL
CCCCCCCOc1c(OC)cc(NC(C)CCCNC(=O)C(N)C(C)CC)c2nc(C(C)(C)C)ccc12 (stereo not shown)	microbial growth	ATCC6258		IC50	4.38 µg/mL (≈ 8.07 µM)
C=CCCCCCCCCCCCC(O)CC(O)CO (stereo not shown)	microbial growth, broth dilution	ATCC6258		IC50	> 200 µg/mL
